From PubChem BioAssay
HSF1 inh – HSF1 inhibition | actives 0.77% (n = 300,000) | NIH3T3-HGL HSE-luciferase, MG132-induced, luminescence 8 h; stronger effect = lower value | activity change, negative = inhibition, % at 7.5 µM (by protocol) | AID 2098;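 active means more than half of replicate wells show activity change below -50%, luminescence cut by over half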;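 further: luciferase reports HSF-1 transcriptional activity via heat shock element; 0% = median of DMSO wells and -100% = zero luminescence signal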
AI-2 QS modul – Vibrio harveyi AI-2 quorum sensing modulation; actives 0.4% (n = 300,000); activity change, % at 7.5 µM; Vibrio harveyi JMH597 AI-2 luminescence/OD600 ratio, 9 h; stronger effect = lower value; strain lacks LuxN and CqsS sensors; 0 = neutral-control median; in the data active means activity change below about -75%, passing the limit was not always enough;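 further: luminescence divided by OD600 gain over 9 h not by final OD600 alone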
PHOSPHO1 inh – blocks human PHOSPHO1 phosphatase activity; recombinant PHOSPHO1, absorbance phosphatase assay; inhibition, % at 13.3 µM; actives 1.1% (n = 290,000); in the data active means inhibition above about 60%
Target sequence (Q8TCT1 whole entry, looked up): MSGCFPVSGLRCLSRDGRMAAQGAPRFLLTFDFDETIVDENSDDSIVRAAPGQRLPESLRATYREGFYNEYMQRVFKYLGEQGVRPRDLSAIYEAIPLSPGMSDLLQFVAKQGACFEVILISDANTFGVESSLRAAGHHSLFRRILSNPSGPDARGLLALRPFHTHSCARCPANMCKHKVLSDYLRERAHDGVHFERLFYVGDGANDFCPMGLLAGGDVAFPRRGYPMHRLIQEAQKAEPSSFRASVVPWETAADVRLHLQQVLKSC
core dimer inh – blocks dimerization of HCV core protein. TR-FRET GST/Flag-core106 dimerization, 1536-well. inhibition, % at 5 µM. actives 0.33% (n = 300,000);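 active means inhibition above the mean of all tested compounds plus 3 SD, set per screening campaign, cut at about 45% in these data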
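Assay system – GST-tagged and Flag-tagged HCV core protein residues 1-106 · Quantity – core106 proteins, GST 13.5 nM and Flag 17 nM · Benchmarks – unlabelled core106 and no-GST-core106 wells · Read-out basis – percent inhibition of core106 dimerization signal · Detection – time-resolved FRET, ex 340 nm, em 617 and 671 nm · Schedule – 4 h at 22.5 °C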
ALR H2O2 inh – inhibitors of human sulfhydryl oxidase ALR; P55789; purified ALR, DTT oxidation, H2O2 HRP-luminol luminescence; inhibition, % (no concentration beside the values); actives 3.8% (n = 290,000); AID 485317;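 active means mean replicate inhibition above about 79%, with every replicate also reaching it, limit read from the data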
Target sequence (P55789 whole entry, looked up): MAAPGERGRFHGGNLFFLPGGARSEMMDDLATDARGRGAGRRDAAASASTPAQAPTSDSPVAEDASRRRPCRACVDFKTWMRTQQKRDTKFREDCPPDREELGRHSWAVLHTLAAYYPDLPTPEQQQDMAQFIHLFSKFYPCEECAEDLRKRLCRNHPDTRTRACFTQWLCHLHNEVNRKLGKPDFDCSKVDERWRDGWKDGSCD
HSF1 activator – increases HSF-1 driven luciferase reporter signal; NIH3T3-HGL HSF-1 luciferase reporter, MG132, 8 h; 100% = twice DMSO control signal; activation, % at 9 µM; actives 1.7% (n = 300,000);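 active means mean replicate activation of at least 50% with a set share of replicates each reaching 50%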;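 further: 0% = median of the neutral control wells and 100% = twice that signal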
* marks the source's active call; other numbers are inactive results; nt = no result shown. Only some compounds are listed: those with a hit (about 6.8% of all), similar ones and a draw of the others.

SMILES	HSF1 inh	AI-2 QS modul	PHOSPHO1 inh	core dimer inh	ALR H2O2 inh	HSF1 activator
C=CCSc1nnc(-c2ccccc2N=Cc2c(C)[nH]n(-c3ccccc3)c2=O)c(=O)[nH]1	4	47	69*	2	97*	6
C=CCn1cccc(C(=O)Nc2ccc(Cl)cc2)c1=O	14	14	nt	9	-4	31
Cc1cccc(C(=O)N2CCCC(Nc3ccc(C)c(C)c3)C2)n1 (stereo not given)	1	11	27	5	99*	-1
Cc1cc(S(=O)(=O)N2CCN=C2c2ccccc2)c(C)cc1Cl	-63*	27	-5	5	4	-72
C/C(=N\N(Cc1ccccc1)c1ccccc1)c1ccncc1	-4	10	-2	2	99*	6
c1ccc(COc2ccc(CNCc3cccnc3)cc2)cc1	-2	13	8	-1	0	2
Cc1c(O)ccc(/C(Cc2ccc3ccccc3n2)=N\O)c1O	38	7	12	1	28	70*
C=CCNC(=O)c1onc(CSc2ccc(C)c(C)c2)c1C(=O)O	6	-3	29	2	98*	-15
COc1ccc(CCNC(=O)CSc2c[nH]c3ccccc23)cc1OC	-2	18	-7	9	97*	-21
O=C(CCC(=O)N1CCOc2ccccc21)N1CCOCC1	-45	21	20	-8	-10	-58
CSc1ccc(CN(C)C(=O)C23CC4CC(CC(Cl)(C4)C2)C3)cc1	2	23	12	16	-3	9
CC1(C)CC(=O)C2=C(C1)Nc1ccccc1NC2c1cccc(F)c1 (stereo not given)	-2	42	14	nt	99*	14
Cc1ccc2c(c1)c1c3n2CCN(C(=O)C2CC2)C3CCC1 (stereo not given)	-8	10	-4	-8	-26	-8
C#CCOCCOCCOCCNc1nc(N2CCN(C(=O)[C@H]([C@@H](C)CC)n3cc([C@@H](N)Cc4ccc(O)cc4)nn3)CC2)nc(N2CCN(C(=O)[C@H](CCCCN)n3cc([C@@H](N)CC(C)C)nn3)CC2)n1	15	9	56	0	1	36
Cc1ccc(-c2cc(C(=O)Nc3c(C)n(C)n(-c4ccccc4)c3=O)c3ccccc3n2)cc1	nt	nt	nt	nt	3	nt
O=C(CSc1nnnn1C1CCCC1)Nc1ccc(F)cc1	4	-32	62*	0	nt	29
COc1ccc2[nH]c(C(=O)Nc3ccc4c(c3)OCO4)cc2c1	12	nt	8	3	-21	25
CCOC(=O)CSc1nc(N)c(C(=O)Nc2ccc(N(C)C)cc2)s1	7	26	50	-17	88*	25
Cc1c(OCc2nn[nH]n2)ccc2c3c(c(=O)oc12)CCCC3	-7	25	-18	6	26	-3
CC(=O)c1sc(NC(=O)c2ccc(C)c(C)c2)nc1C	29	1	20	13	-13	53*
Nc1c(C(=O)Nc2ccccc2)sc2nc3c(c(-c4ccco4)c12)CCCC3	24	6	-60	4	nt	11
Cc1[nH]c2ccccc2c1C(=O)Cn1c(=O)oc2ccccc21	33	6	8	-1	-2	76*
Cc1noc(NS(=O)(=O)c2ccc(NC(=O)CSc3nc4c(cc3C#N)CCC4)cc2)c1C	1	4	13	1	98*	7
COc1cccc(OC)c1C(=O)NNC(=O)c1cccc(COc2ccc3c(c2)CCC3)c1	-57*	10	6	-1	-3	-58
CCOc1ccc(C(=O)CC(Sc2ccc(C)cc2)C(=O)O)cc1 (stereo not given)	6	41	-10	5	95*	12
SMILES	HSF1 inh	AI-2 QS modul	PHOSPHO1 inh	core dimer inh	ALR H2O2 inh	HSF1 activator
Cc1occc1C(=O)N/N=C/c1cnn(C)c1C	13	20	-2	0	-1	21
CCOc1cc(/C=N/NC(=O)C2CCCC2)ccc1O	-6	12	31	-10	99*	-9
COc1cccc(-c2nc(CS(=O)(=O)CC(=O)N3CCOCC3)c(C)o2)c1	-6	12	-68	1	21	-23
CCS(=O)(=O)c1ncc(Cl)c(C(=O)Nc2ccccc2OC)n1	381	22	-13	-4	nt	490*
COc1ccccc1-c1c(C)oc2c(CN3CCOCC3)c(O)ccc2c1=O	-1	19	24	1	-24	7
COc1ccc(C(=O)OCCN=C2NS(=O)(=O)c3ccccc32)cc1OC	25	-6	8	-2	2	52*
S=C(Nc1ccc2nsnc2c1)NC1CCCCC1	31	4	-17	-98	-16	82*
CCc1ccc(-c2csc3[n+]2CCN3C(C)=O)cc1	12	12	45	2	99*	-11
COc1ccc(C(=O)Nc2ccccc2C(=O)Nc2ccncc2)cc1	14	-3	63*	-14	-6	29
COc1cccc(N2CC(C(=O)Nc3nnc(SCc4cccnc4)s3)CC2=O)c1 (stereo not given)	-3	22	-11	13	-44	6
O=C(OCC(F)(F)F)c1cccc(COc2ccc3ccccc3c2)c1	-62*	6	5	2	-15	-66
CC1CC(=O)Nc2ccc([N+](=O)[O-])cc2N1C (stereo not given)	-4	18	6	-3	7	7
Cc1cc(NC(=O)C(Cl)c2ccccc2)no1 (stereo not given)	4	-86*	34	0	15	22
Cc1cc(NC(=O)CSc2nc3ccccc3s2)no1	nt	nt	9	0	-9	nt
O=C(NC1CCCCC1)C(c1ccco1)N(C(=O)c1csnn1)c1ccc(Cl)cc1 (stereo not given)	-89*	nt	14	8	-14	-90
O=C(CN(CCc1ccccc1)C(=O)c1csnn1)NCc1ccc(F)cc1	6	5	2	-6	2	19
O=[N+]([O-])c1ccc(/C=N\NS(=O)(=O)c2ccc(F)cc2)o1	5	-7	16	-7	-13	9
O=C(Nc1ccc(NC(=O)C2CCCCC2)nc1)c1ccccn1	13	46	63*	-3	99*	37
O=Cc1ccc(OCc2cccc(C(F)(F)F)c2)cc1O	0	11	40	17	-13	17
C/C(=N\NC(N)=O)c1ccccc1Cl	-10	-6	52	-10	-4	-6
O=C(O)CCn1nnc(-c2ccccc2)n1	-2	13	21	-3	2	-14
Cc1ccc(Cl)c2c1=NC(=O)C=2c1[nH]c(=S)[nH]c1O	58	0	-5	1	-3	126*
O=C(Nc1ccc2c(c1)OCCO2)c1cccc(Br)c1	22	0	24	nt	-10	57*
CC(=O)NC1N=C(C)N(c2ccccc2)C1=O (stereo not given)	3	-3	100*	-4	nt	-4
